Hits are enriched below; roughly 5.1% of the tested compounds scored in any of these assays.
NF-kB neuron act: NF-kB expression increase, human neuronal cells; NF-kB reporter expression; hits give high values; AID 1239; hit rate 1.6% among 190,000; fold change at 12.5 µM; in the data active = fold change above about 3.3
STAT1 inh-1: reduces IFN-gamma driven STAT1 reporter signal | NIH 3T3 STAT1-luciferase reporter, luminescence | inhibition, % at 5.5 µM | hit rate 0.35% among 200,000;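 active = inhibition above a set limit, the mean inhibition across all tested compounds plus 3 SD, cut at about 34% in these data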;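 also: 0% = IFN-gamma with DMSO and 100% = IFN-gamma with 300 µM nifuroxazide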
APP 5'UTR act: activates APP 5'UTR luciferase reporter; SH-SY5Y APP 5'UTR luciferase reporter, luminescence; zero percent = DMSO vehicle wells; activation, % at 2 µM; hit rate 1% among 190,000; AID 1276;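 active = activation above a set limit, based on mean plus 3 SD of controls, cut at about 140% in these data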
STAT3 activator: increases IL-6 driven STAT3 reporter signal | activation (% of control), % at 5.6 µM | U3A cells, IL-6 STAT3-luciferase reporter, luminescence; 100% = signal with IL-6 EC80 alone | hit rate 0.91% among 190,000;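 active = activation above the screen-wide mean of compound activation plus 3 SD, cut at about 130% in these data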;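 also: 0% = background luminescence of wells with medium and substrate only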
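Detection: reporter luminescence signal / Assay system: STAT1-lacking human U3A cells, STAT3 luciferase reporter / Incubation: compound pre-incubation 1 h before IL-6, then 6 h stimulation at 37 °C / Control set: IL-6-only high control / Read-out: % activation relative to IL-6 control / Probe or stimulus: Interleukin-6, 33 ng/mL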
STAT3 blocker: STAT3 signaling inhibition; U3A cells, IL-6 STAT3-luciferase reporter, luminescence; host cell line lacks STAT1; inhibition, % at 5.5 µM; hit rate 0.89% among 190,000;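 active = inhibition above the mean inhibition across all screened compounds plus 3 SD, cut at about 44% in these data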;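 also: 0% = DMSO only wells and 100% = 100 µM nifuroxazide control wells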
STAT1 activator: activators of IFN-gamma induced STAT1 signaling | NIH 3T3 STAT1-luciferase reporter, luminescence; 100% = IFN-gamma alone, no compound | activation (% of control), % at 5.5 µM | hit rate 2.6% among 200,000 | AID 932;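 active = activation above the screen-wide mean activation plus 3 SD, cut at about 130% in these data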;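 also: raw ratio to IFN-gamma control signal so 100% means no change and 0% no light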
STAT1 inh-2: confirmation of STAT1 signaling inhibitors | hit rate 55% among 200 | inhibition, % at 5.5 µM | AID 1263 | shares compounds with STAT1 inh-1 | NIH 3T3 STAT1-luciferase reporter, IFN-gamma, luminescence;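 active = triplicate mean inhibition exceeding the hit cutoff computed for the primary STAT1 screen, cut at about 35% in these data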;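 also: 0% = DMSO with IFN-gamma and 100% = 300 µM nifuroxazide with IFN-gamma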
NFkB inh STAT1ct: NF-kappaB inhibition in STAT1 inhibitor counter-screen; hit rate 30% among 200; shares compounds with STAT1 inh-1; HEK293T NF-kB luciferase reporter, TNF-alpha induced, luminescence; inhibition, % at 5.7 µM;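 active = inhibition above the mean of solvent-only control wells plus 3 SD of those wells, cut at about 15% in these data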;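 also: 0% = DMSO with TNF-alpha and 100% = MG-132 control with TNF-alpha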
STAT3 inh 2: inhibits STAT3, counter-screen to STAT1 inhibitors; shares compounds with STAT1 inh-1; U3A cells, IL-6 STAT3 luciferase reporter, luminescence; cells lacking STAT1; inhibition, % at 5.7 µM; hit rate 20% among 200; AID 1310;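 active = inhibition above the mean of solvent-only control wells plus 3 SD, set per campaign, cut at about 25% in these data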;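 also: 0% = IL-6 plus DMSO and 100% = IL-6 plus nifuroxazide control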
STAT1 activ conf: confirmation of STAT1 signaling activators | shares compounds with STAT1 activator | NIH 3T3 STAT1-luciferase reporter, IFN-gamma potentiation, luminescence; 100% = IFN-gamma EC80 alone, no compound | hit rate 97% among 1,200 | AID 1262 | activation (% of control), % at 5.7 µM;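 active = activation above a set limit carried over from the earlier primary STAT1 screen, cut at about 140% in these data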;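 also: simple ratio to median IFN-gamma plus DMSO wells so 0% means no light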
NFkB act: counter-screen for STAT1 activators: NF-kappaB activation; AID 1306; HEK293T NF-kB luciferase reporter, TNF-alpha stimulated, luminescence; 100% = TNF-alpha with vehicle only; hit rate 43% among 1,200; shares compounds with STAT1 activator; activation (% of control), % at 5.7 µM;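 active = activation above the mean of solvent-only control wells plus 3 SD, set per campaign, cut at about 130% in these data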;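 also: TNF-alpha given at a submaximal dose yielding about 80% of full reporter signal; values are well signal over median control so 100% means no change and 0% no light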
STAT3 act 2: counter-screen for STAT1 activators: human STAT3 activation | shares compounds with STAT1 activator | U3A cells STAT3-luciferase reporter, IL-6, luminescence; cells lack STAT1; 100 = IL-6 alone, no compound effect | activation (% of control), % at 5.7 µM | hit rate 46% among 1,200 | AID 1316;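 active = activation above the solvent-only control well mean plus 3 SD, set per plate batch, cut at about 110% in these data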;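 also: 0% = no luminescence and 100% = median IL-6 plus DMSO wells; higher means more STAT3 reporter activation so hits are non-selective activators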
* = called active by the depositor; . = no result given.

SMILES	NF-kB neuron act	STAT1 inh-1	APP 5'UTR act	STAT3 activator	STAT3 blocker	STAT1 activator	STAT1 inh-2	NFkB inh STAT1ct	STAT3 inh 2	others
Cc1cccc(/C=C(\c2nc3ccccc3[nH]2)S(=O)(=O)c2ccccc2)c1	1.54	38.4*	-11.9	94.6	9.0	65.4	46.8*	4.5	17.8
O=C(O)c1cccc(N/N=C/c2cccnc2)c1	2.44	39.6*	87.0	71.8	37.7	62.9	5.9	30.7*	-8.9
C=CCOC(=O)C1=C[C@H](c2ccc(Br)cc2)[C@@H](CCCO)[C@H](OCC)O1	0.84	38.4*	-6.0	.	.	65.4	20.8	-6.6	0.5
COc1cc(CCN2C(=O)N[C@@H](CCc3ccccc3)C(C(C)=O)=C2C)cc(OC)c1OC	0.85	-2.9	-9.3	103.1	-6.6	102.6	.	.	.
FC(F)(F)c1cccc(Cc2noc(CN3CCCC(OCc4ccccn4)C3)n2)c1 (stereo unspecified)	1.31	7.9	-0.9	95.5	8.6	90.8	.	.	.
Cc1oc2c(c1C(=O)NCc1cccnc1)C(=O)c1ccccc1C2=O	0.15	89.5*	-95.2	.	.	17.9	97.7*	73.9*	65.3*
c1ccc2nc3c(nc2c1)[nH]c1ccccc13	5.9*	-66.0	257.3*	116.4	-12.5	160.1*	.	.	.	STAT1 activ conf=202.2*;NFkB act=131.5;STAT3 act 2=126.1*
Cc1nn(Cc2ccc(Cl)c(Cl)c2)c(C)c1NC(=O)c1cc(-c2ccc3c(c2)OCO3)on1	0.86	36.6*	-52.0	89.4	13.1	66.9	26.8	7.8	18.1
CCn1c(=O)c2cc(C(=O)N3CCCC3)sc2c2ccccc21	0.77	56.3*	25.4	.	.	47.9	47.2*	10.4	-20.7
COc1ccc(/C=C2\COc3ccccc3C2=O)cc1OC	1.05	7.4	16.2	96.8	4.0	93.5	.	.	.
Cc1ccc(C=Nc2ccc(N(C)C)cc2)o1	0.85	-70.3	153.1*	98.9	6.0	163.9*	.	.	.	STAT1 activ conf=148.9*;NFkB act=131.9;STAT3 act 2=113.4*
COc1cccc(-n2nnnc2S(C)(=O)=O)c1	1.12	34.7*	-4.0	90.2	11.8	66.4	43.6*	8.7	-48.2
C#Cc1ccc([C@H]2C=C(C(=O)OCC=C)O[C@@H](OCC)[C@@H]2CCCO)cc1	0.99	55.9*	8.9	.	.	49.0	35.9*	2.3	-16.7
Cc1ccn2cc(C(=O)Nc3ccccc3N3CCOCC3)nc2c1	0.82	-13.4	-15.1	91.7	18.2	112.3	.	.	.
CCOC(=O)N1CCN(C(=O)CCn2c(=S)[nH]c3ccsc3c2=O)CC1	0.89	47.6*	-1.9	90.6	13.4	55.4	19.4	-4.4	-0.6
CC/C(=N\NC(=O)C(N)=O)c1ccccc1O	0.76	-5.9	-0.4	89.4	16.3	105.3	.	.	.
C=CCOc1ccccc1CN1CCCC(CCC(=O)N(C)CCc2ccccn2)C1 (stereo unspecified)	0.81	-0.8	-0.4	100.0	5.7	98.7	.	.	.
CC(C)(C)OC(=O)CC[C@@H](C(=O)N1CCN(C(=O)OC(C)(C)C)CC1)n1cc(C(Cc2ccc(O)cc2)NC(=O)OC(C)(C)C)nn1 (stereo partly specified)	0.47	-5.6	1.3	.	.	106.7	.	.	.
COc1ccc(-n2c(-c3ccc(Br)cc3)c[n+]3c2CCCCC3)cc1	0.75	39.5*	0.1	78.2	27.3	62.2	31.8	-4.8	21.8
COc1ccc2nc(NC(=O)c3ccc(-n4nc(C)cc4C)cc3)sc2c1	1.29	-12.5	7.0	94.1	13.0	111.4	.	.	.
Cc1cc([N+](=O)[O-])nn1CCCC(=O)Nc1cc(Cl)ccc1Cl	1.14	5.9	-0.7	90.6	13.8	94.4	.	.	.
Cc1cccc(N2CC(O)(c3cccs3)[N+]3=C2CCCC3)c1C (stereo unspecified)	1.26	38.7*	5.2	100.3	4.4	62.4	30.9	-5.5	0.3
COc1cc(OC)cc(C(=O)NNC(=O)c2ccccn2)c1	1.57	-5.5	-37.8	108.4	-6.4	105.0	.	.	.
Clc1ccc(Cn2ncc3c(NCc4ccco4)ncnc32)c(Cl)c1	0.79	-7.4	-9.0	96.5	6.8	106.7	.	.	.
C/C(N)=C(/C#N)C(=O)COC(=O)CNS(=O)(=O)c1c(F)cccc1F	0.98	-12.1	9.2	103.3	-2.0	109.7	.	.	.
SMILES	NF-kB neuron act	STAT1 inh-1	APP 5'UTR act	STAT3 activator	STAT3 blocker	STAT1 activator	STAT1 inh-2	NFkB inh STAT1ct	STAT3 inh 2	others
N=c1c2ccccc2nnn1-c1ccc(C(F)(F)F)cc1	1.43	-16.5	20.4	87.7	21.5	113.1	.	.	.
C#Cc1ccc([C@@H]2C=C(C(=O)OCC=C)O[C@H](OCC)[C@H]2CCCO)cc1	0.86	36.7*	-6.5	.	.	67.1	22.3	-1.3	2.1
Cc1cc(C)cc(-n2c(C)cc(C(=O)CSc3nnnn3C)c2C)c1	1.18	0.2	-1.5	99.0	1.3	100.3	.	.	.
COC(=O)c1ccc(COC(=O)CCC(=O)c2cccs2)cc1	1.69	-17.5	10.8	115.2	-21.9	119.0	.	.	.
Cc1c(C(=O)Nc2cccc(Cl)c2)c2ccccn2c1CCc1ccncc1	0.9	35.2*	10.0	99.3	6.1	68.1	22.6	-9.4	-4.5
Cc1ccc(-c2cc(C(F)F)nc(S(C)(=O)=O)n2)cc1	1.01	33.4	-1.4	93.6	12.3	69.8	28.6	-25.2	-6.7
CC(=O)COc1ccc2c(C)c(-c3ccccc3)c(=O)oc2c1	2.64	-59.9	39.7	86.8	18.6	155.7*	.	.	.	STAT1 activ conf=155.8*;NFkB act=115.4;STAT3 act 2=98.1
CC(=O)c1ccc(NC(=O)/C(Cl)=C/c2ccccc2)cc1	6.42*	-60.5	167.8*	94.2	13.5	153.8*	.	.	.	STAT1 activ conf=199.6*;NFkB act=127.3;STAT3 act 2=115.2*
Cc1ccc(NC(=O)Nc2cnc3ccccc3c2)cc1	3	-90.0	198.2*	102.0	4.8	181.0*	.	.	.	STAT1 activ conf=192.6*;NFkB act=128.8;STAT3 act 2=111.4*
CC(C1CC1)N(Cc1ccccc1)C(=S)Nc1ccccc1Cl (stereo unspecified)	1.11	4.6	3.1	108.2	-8.3	95.6	.	.	.

Source: PubChem
